Laboratory results taken from ChEMBL document CHEMBL3045055, “Synthesis and antifungal activities of carabrol ester derivatives” (J Agric Food Chem, 2012).
In brackets after ≈: the same amount, converted by molar mass.

Tested on: Colletotrichum lagenaria
Assay: Antifungal activity against Colletotrichum lagenaria assessed as inhibition of spore germination at 24 +/- 1 degC for 8 hr (plant disease: on leaf and fruit)
Format: functional, organism-based
In short: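 C. lagenarium isolate (Accession No. 36199, Agricultural Culture Collection of China) grown 2 weeks at 25 ± 1 °C on PDA. Conidia flooded off with sterile water, filtered through cheesecloth, and suspended in water with 0.1% (v/v) Tween 20 at 1.0 × 10^6 spore/mL by hemocytometer. Samples dissolved in methanol, diluted with sterile water to test solutions; spore germination inhibition read, IC50 derived.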

Structure (SMILES) | IC50 [µg/mL]
C=C1C(=O)O[C@@H]2C[C@]3(C)C(CCC(C)OC(=O)c4ccc(C#N)cc4)[C@@H]3C[C@H]12 (some centres undefined) [CARABRYL 4-CYANOBENZOATE] | 2.7 (≈ 7.12 µM)
C=C1C(=O)O[C@@H]2C[C@]3(C)C(CCC(C)OC(=O)c4ccccc4Br)[C@@H]3C[C@H]12 (some centres undefined) [CARABRYL 2-BROMOBENZOATE] | 29.2 (≈ 67.3 µM)
C=C1C(=O)O[C@@H]2C[C@]3(C)C(CCC(C)OC(=O)Cc4cccc5ccccc45)[C@@H]3C[C@H]12 (stereo partly drawn) [CARABRYL ALPHA-NAPHTHYLACETATE] | 30.3 (≈ 72.3 µM)
C=C1C(=O)O[C@@H]2C[C@]3(C)C(CCC(C)OC(=O)c4cccs4)[C@@H]3C[C@H]12 (some centres undefined) [CARABRYL 2-THIOPHENECARBOXYLATE] | 30.8 (≈ 85.5 µM)
C=C1C(=O)O[C@@H]2C[C@]3(C)C(CCC(C)OC(=O)/C=C/c4ccccc4)[C@@H]3C[C@H]12 (some centres undefined) [CARABRYL 3-PHENYLACRYLATE] | 33.2 (≈ 87.3 µM)
C=C1C(=O)O[C@@H]2C[C@]3(C)C(CCC(C)OC(=O)CCc4c[nH]c5ccccc45)[C@@H]3C[C@H]12 (some centres undefined) [CARABRYL 3-INDOLEPROPIONATE] | 12.8 (≈ 30.4 µM)
C=C1C(=O)O[C@@H]2C[C@]3(C)C(CCC(C)OC(=O)c4ccc(C(C)C)cc4)[C@@H]3C[C@H]12 (some centres undefined) [CARABRYL 4-ISOPROPYLBENZOATE] | 2.82 (≈ 7.11 µM)
C=C1C(=O)O[C@@H]2C[C@]3(C)C(CCC(C)OC(=O)CCCCCCCCCCC)[C@@H]3C[C@H]12 (some centres undefined) [CARABRYL LAURATE] | 33.6 (≈ 77.7 µM)
C=C1C(=O)O[C@@H]2C[C@]3(C)C(CCC(C)OC(=O)c4ccccc4C)[C@@H]3C[C@H]12 (some centres undefined) [CARABRYL 2-METHYLBENZOATE] | 52.3 (≈ 142 µM)
C=C1C(=O)O[C@@H]2C[C@]3(C)C(CCC(C)OC(=O)c4cccc(OC)c4OC)[C@@H]3C[C@H]12 (some centres undefined) [CARABRYL 2,3-DIMETHOXYBENZOATE] | 35.8 (≈ 86.3 µM)
C=C1C(=O)O[C@@H]2C[C@]3(C)C(CCC(C)OC(=O)CCc4ccccc4)[C@@H]3C[C@H]12 (some centres undefined) [CARABRYL 3-PHENYLPROPANOATE] | 13.2 (≈ 34.6 µM)
C=C1C(=O)O[C@@H]2C[C@]3(C)C(CCC(C)OC(=O)Cc4ccc(Br)cc4)[C@@H]3C[C@H]12 (some centres undefined) [CARABRYL 4-BROMOPHENYLACETATE] | 44.4 (≈ 99.3 µM)
C=C1C(=O)O[C@@H]2C[C@]3(C)C(CCC(C)OC(=O)c4cccc(Cl)c4)[C@@H]3C[C@H]12 (some centres undefined) [CARABRYL 3-CHLOROBENZOATE] | 26.7 (≈ 68.7 µM)
C=C1C(=O)O[C@@H]2C[C@]3(C)C(CCC(C)OC(=O)c4cccc(F)c4)[C@@H]3C[C@H]12 (some centres undefined) [CARABRYL 3-FLUOROBENZOATE] | 30.4 (≈ 81.7 µM)
C=C1C(=O)O[C@@H]2C[C@]3(C)C(CCC(C)OC(=O)c4ccc(Br)cc4)[C@@H]3C[C@H]12 (some centres undefined) [CARABRYL 4-BROMOBENZOATE] | 31.3 (≈ 72.2 µM)
C=C1C(=O)O[C@@H]2C[C@]3(C)C(CCC(C)OC(=O)CCCC)[C@@H]3C[C@H]12 (some centres undefined) [CARABRYL N-PENTANOATE] | 31.2 (≈ 93.3 µM)
C=C1C(=O)O[C@@H]2C[C@]3(C)C(CCC(C)OC(C)=O)[C@@H]3C[C@H]12 (some centres undefined) [CARABRYL ACETATE] | 10.8
C=C1C(=O)O[C@@H]2C[C@]3(C)C(CCC(C)OC(=O)/C=C/c4ccc([N+](=O)[O-])cc4)[C@@H]3C[C@H]12 (some centres undefined) | 22.8 (≈ 53.7 µM)
C=C1C(=O)O[C@@H]2C[C@]3(C)C(CCC(C)OC(=O)c4ccc(F)cc4)[C@@H]3C[C@H]12 (some centres undefined) [CARABRYL 4-FLUOROBENZOATE] | 21.2 (≈ 57 µM)
C=C1C(=O)O[C@@H]2C[C@]3(C)C(CCC(C)OC(=O)/C=C/C=C/C)[C@@H]3C[C@H]12 (some centres undefined) [CARABRYL 2,4-HEXADIENOATE] | 8.41 (≈ 24.4 µM)

Structure (SMILES) | IC50 [µg/mL]
C=C1C(=O)O[C@@H]2C[C@]3(C)C(CCC(C)OC(=O)c4ccccc4OCC)[C@@H]3C[C@H]12 (some centres undefined) [CARABRYL 2-ETHOXYBENZOATE] | 41.6 (≈ 104 µM)
C=C1C(=O)O[C@@H]2C[C@]3(C)C(CCC(C)OC(=O)/C=C/c4ccc(OC)c(OC)c4)[C@@H]3C[C@H]12 (some centres undefined) | 25.1 (≈ 56.9 µM)
C=C1C(=O)O[C@@H]2C[C@]3(C)C(CCC(C)OC(=O)c4cccc5ccccc45)[C@@H]3C[C@H]12 (stereo partly drawn) [CARABRYL ALPHA-NAPHTHYLCARBOXYLATE] | 23.3 (≈ 57.6 µM)
N#Cc1c(Cl)c(Cl)c(Cl)c(C#N)c1Cl [CHLOROTHALONIL] | 0.87 (≈ 3.27 µM)
C=C1C(=O)O[C@@H]2C[C@]3(C)C(CCC(C)OC(=O)c4cccc(Br)c4)[C@@H]3C[C@H]12 (some centres undefined) [CARABRYL 3-BROMOBENZOATE] | 36.7 (≈ 84.7 µM)
C=C1C(=O)O[C@@H]2C[C@]3(C)C(CCC(C)OC(=O)c4ccc(Cl)cc4)[C@@H]3C[C@H]12 (some centres undefined) [CARABRYL 4-CHLOROBENZOATE] | 31.8 (≈ 81.8 µM)
C=C1C(=O)O[C@@H]2C[C@]3(C)C(CCC(C)OC(=O)c4ccc(OC)c(OC)c4)[C@@H]3C[C@H]12 (some centres undefined) [CARABRYL 3,4-DIMETHOXYBENZOATE] | 33 (≈ 79.5 µM)
C=C1C(=O)O[C@@H]2C[C@]3(C)C(CCC(C)OC(=O)c4ccc(OC)cc4)[C@@H]3C[C@H]12 (some centres undefined) [CARABRYL 4-METHOXYBENZOATE] | 47.5 (≈ 123 µM)
C=C1C(=O)O[C@@H]2C[C@]3(C)C(CCC(C)OC(=O)c4ccncc4)[C@@H]3C[C@H]12 (some centres undefined) [CARABRYL ISONICOTINATE] | 4.31 (≈ 12.1 µM)
C=C1C(=O)O[C@@H]2C[C@]3(C)C(CCC(C)OC(=O)c4ccccc4I)[C@@H]3C[C@H]12 (some centres undefined) [CARABRYL 2-IODOBENZOATE] | 39 (≈ 81.3 µM)
C=C1C(=O)O[C@@H]2C[C@]3(C)C(CCC(C)OC(=O)c4ccc(I)cc4)[C@@H]3C[C@H]12 (some centres undefined) [CARABRYL 4-IODOBENZOATE] | 33.5 (≈ 69.7 µM)
C=C1C(=O)O[C@@H]2C[C@]3(C)C(CCC(C)OC(=O)CC)[C@@H]3C[C@H]12 (some centres undefined) [CARABRYL PROPANOATE] | 23.3 (≈ 76 µM)
C=C1C(=O)O[C@@H]2C[C@]3(C)C(CCC(C)OC(=O)c4cccnc4Cl)[C@@H]3C[C@H]12 (some centres undefined) [CARABRYL 2-CHLORONICOTINATE] | 4.62 (≈ 11.8 µM)
C=C1C(=O)O[C@@H]2C[C@]3(C)C(CCC(C)OC(=O)c4cccc(OC)c4)[C@@H]3C[C@H]12 (some centres undefined) [CARABRYL 3-METHOXYBENZOATE] | 49.4 (≈ 129 µM)
C=C1C(=O)O[C@@H]2C[C@]3(C)C(CCC(C)OC(=O)c4ccccc4OC)[C@@H]3C[C@H]12 (some centres undefined) [CARABRYL 2-METHOXYBENZOATE] | 46.1 (≈ 120 µM)
C=C1C(=O)O[C@@H]2C[C@]3(C)C(CCC(C)OC(=O)c4cnc(C)cn4)[C@@H]3C[C@H]12 (some centres undefined) | 20.5 (≈ 55.3 µM)
C=C1C(=O)O[C@@H]2C[C@]3(C)C(CCC(C)OC(=O)c4cccnc4)[C@@H]3C[C@H]12 (some centres undefined) [CARABRYL NICOTINATE] | 8.26 (≈ 23.2 µM)
C=C1C(=O)O[C@@H]2C[C@]3(C)C(CCC(C)OC(=O)CCl)[C@@H]3C[C@H]12 (some centres undefined) [CARABRYL CHLOROACETATE] | 4.51 (≈ 13.8 µM)
C=C1C(=O)O[C@@H]2C[C@]3(C)C(CCC(C)OC(=O)CCC)[C@@H]3C[C@H]12 (some centres undefined) [CARABRYL N-BUTYRATE] | 20.8 (≈ 65 µM)
